From ChEMBL document CHEMBL4811250, “Discovery and Optimization of 2H-1λ2-Pyridin-2-one Inhibitors of Mutant Isocitrate Dehydrogenase 1 for the Treatment of Cancer” (J Med Chem, 2021)
In brackets after ≈: the same amount, converted by molar mass. Several values for one entry are separate records, joined by “and”; a condition that tells them apart may be missing. Identical values can stand only once.

Tests used:
[1] = biological target: Isocitrate dehydrogenase [NADP] cytoplasmic (Homo sapiens, UniProt O75874, R132H); test: Inhibition of IDH1 R132H mutant (unknown origin) assessed as reduction in NADPH consumption using alpha-KG as substrate incubated for 5 mins by diaphorase/resazurin-coupled system
Sequence of Isocitrate dehydrogenase [NADP] cytoplasmic (Homo sapiens, UniProt O75874, R132H) (O75874 2-414 R132H limits assumed): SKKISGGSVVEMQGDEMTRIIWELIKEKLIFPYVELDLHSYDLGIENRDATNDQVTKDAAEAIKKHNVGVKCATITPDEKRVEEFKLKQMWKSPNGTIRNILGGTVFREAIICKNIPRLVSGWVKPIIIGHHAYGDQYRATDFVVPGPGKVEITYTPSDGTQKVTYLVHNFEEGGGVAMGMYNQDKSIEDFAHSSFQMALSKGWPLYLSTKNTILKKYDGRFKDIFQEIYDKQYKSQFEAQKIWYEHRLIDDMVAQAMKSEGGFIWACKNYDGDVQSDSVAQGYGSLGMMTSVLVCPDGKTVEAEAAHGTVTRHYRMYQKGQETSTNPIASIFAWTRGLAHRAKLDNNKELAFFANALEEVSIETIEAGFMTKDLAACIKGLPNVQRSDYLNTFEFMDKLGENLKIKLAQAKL

[2] = biological target: Isocitrate dehydrogenase [NADP] cytoplasmic (Homo sapiens, UniProt O75874, R132C); test: Inhibition of IDH1 R132C mutant (unknown origin) assessed as reduction in NADPH consumption using alpha-KG as substrate incubated for 5 mins by diaphorase/resazurin-coupled system
Sequence of Isocitrate dehydrogenase [NADP] cytoplasmic (Homo sapiens, UniProt O75874, R132C) (O75874 2-414 R132C limits assumed): as the sequence (O75874 2-414 R132H limits assumed) above, with H131C counted along it

[3] = Metabolic stability in rat liver microsomes assessed as half life incubated for 15 mins by high resolution LC/MS analysis; format: ADME, Microsome; details: 0.25 h
Outline: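 Rat liver microsomes (0.5 mg/mL protein) with 1.0 μM compound and NADPH regenerating system in 100 mM phosphate pH 7.4, 15 min at 37 °C. Quenched with acetonitrile containing albendazole internal standard. Percent remaining measured by high-resolution LC/MS.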

[4] = Permeability of compound at pH 7.4 by PAMPA assay; format: ADME; details: for Papp: read-out: permeability
Outline: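 Stirring double-sink PAMPA using a lipid/dodecane membrane tuned for GI passive permeability, pH 7.4 on donor and acceptor sides. Compound at 0.05 mM (0.5% DMSO), 30 min permeation at room temperature with donor stirring. Donor and acceptor concentrations read by UV plate reader.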

[5] = Kinetic solubility of the compound in pH 7.4 phosphate buffer measured after 6 hrs by UV spectroscopy; format: physicochemical; details: read-out: Kinetic_solubility
[6] = system: Isocitrate dehydrogenase [NADP] cytoplasmic (Homo sapiens), O75874 [R132H]; test: Inhibition of IDH1 R132H mutant (unknown origin) expressed in human U87 cells assessed as R-2-hydroxyglutarate production at 100 nM after 48 hrs by LC-MS analysis; format: cell-based; design: scale not given: the % may be the effect or the level left
Sequence of Isocitrate dehydrogenase [NADP] cytoplasmic (Homo sapiens), O75874 [R132H] (O75874 whole entry R132H): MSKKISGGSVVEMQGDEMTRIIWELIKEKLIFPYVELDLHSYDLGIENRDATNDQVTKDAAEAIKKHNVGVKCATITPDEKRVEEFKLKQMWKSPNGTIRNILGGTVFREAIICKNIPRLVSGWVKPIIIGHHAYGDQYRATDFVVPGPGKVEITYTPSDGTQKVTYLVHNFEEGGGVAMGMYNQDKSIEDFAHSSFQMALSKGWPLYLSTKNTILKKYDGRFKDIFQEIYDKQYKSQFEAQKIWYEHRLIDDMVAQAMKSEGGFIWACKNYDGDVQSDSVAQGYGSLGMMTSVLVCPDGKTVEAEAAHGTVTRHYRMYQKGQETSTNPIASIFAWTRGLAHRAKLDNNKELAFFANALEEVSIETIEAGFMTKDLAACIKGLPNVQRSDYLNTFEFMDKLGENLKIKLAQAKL
Outline: (§1)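 U87-R132H cells (8000/well, DMEM high glucose, 10% FBS) were seeded, cultured overnight at 37 °C and 5% CO2, then given compound or DMSO. After 48 h, 2-HG secreted into the medium was measured by RapidFire LC-MS. Cell viability was checked by CellTiter-Glo.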

[7] = system: Isocitrate dehydrogenase [NADP] cytoplasmic (Homo sapiens), O75874 [R132H]; test: Inhibition of IDH1 R132H mutant (unknown origin) expressed in human U87 cells assessed as R-2-hydroxyglutarate production at 500 nM after 48 hrs by LC-MS analysis; format: cell-based; design: scale not given: the % may be the effect or the level left; outline: as §1
[8] = system: Isocitrate dehydrogenase [NADP] cytoplasmic (Homo sapiens), O75874 [R132H]; test: Inhibition of IDH1 R132H mutant (unknown origin) assessed as reduction in NADPH consumption using alpha-KG as substrate at 38 uM incubated for 5 mins by diaphorase/resazurin-coupled system relative to control
[9] = system: Isocitrate dehydrogenase [NADP] cytoplasmic (Homo sapiens), O75874 [R132C]; test: Inhibition of IDH1 R132C mutant (unknown origin) assessed as reduction in NADPH consumption using alpha-KG as substrate at 38 uM incubated for 5 mins by diaphorase/resazurin-coupled system relative to control
Sequence of Isocitrate dehydrogenase [NADP] cytoplasmic (Homo sapiens), O75874 [R132C] (O75874 whole entry R132C): as the sequence (O75874 whole entry R132H) above, with H132C counted along it

[10] = Tmax in CD1 mouse brain at 30 mg/kg, po measured up to 24 hrs by LC-MS/MS analysis; format: ADME, organism-based
Outline: (§2)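 Fed male CD1 mice (6–8 weeks, ~25–30 g) given a single 30 mpk oral dose as a 3 mg/mL solution in 20% PEG300, 40% Solutol solution (30% w/w in water), 40% DI water. Plasma (heparin-Na, heart puncture) and whole brain taken from N=3 mice per time point, 15 min to 24 h. LC/MS/MS quantitation gave Tmax, Cmax and AUC.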

[11] = Cmax in CD1 mouse brain at 30 mg/kg, po measured up to 24 hrs by LC-MS/MS analysis; format: ADME, organism-based; design: route oral, dose 30 mg/kg, time <=24; outline: as §2
[12] = AUClast in CD1 mouse brain at 30 mg/kg, po measured up to 24 hrs by LC-MS/MS analysis; format: ADME, organism-based; details: in vivo; outline: as §2
[13] = Ratio of AUClast in plasma to brain in CD1 mouse at 30 mg/kg, po measured up to 24 hrs by LC-MS/MS analysis; format: ADME, organism-based; details: in vivo; outline: as §2
[14] = Ratio of Cmax in plasma to brain in CD1 mouse at 30 mg/kg, po measured up to 24 hrs by LC-MS/MS analysis; format: ADME, organism-based; details: in vivo; outline: as §2
[15] = Tmax in CD1 mouse plasma at 30 mg/kg, po measured up to 24 hrs by LC-MS/MS analysis; format: ADME, organism-based; outline: as §2
[16] = Cmax in CD1 mouse plasma at 30 mg/kg, po measured up to 24 hrs by LC-MS/MS analysis; format: ADME, organism-based; design: route oral, dose 30 mg/kg, time <=24; outline: as §2
[17] = AUClast in CD1 mouse plasma at 30 mg/kg, po measured up to 24 hrs by LC-MS/MS analysis; format: ADME, organism-based; design: route oral, dose 30 mg/kg, time <=24; outline: as §2
[18] = Drug level in human U87MG cells expressing IDH1 R132H mutation transfected in NCr mouse plasma at 30 mg/kg, po measured after 24 hrs by LC-MS/MS analysis; format: ADME, organism-based, U-87MG ATCC; details: read-out: Drug uptake
Outline: (§3)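 Mice bearing subcutaneous U87MG glioblastoma cells carrying IDH1 R132H (1 x 10^7 cells/mouse) were staged at ~200 mg and randomized. Each received a single oral 30 mg/kg dose; vehicle was 10% NMP, 40% PEG300, 25% [30% Solutol in water], 25% DI water. K2EDTA blood and tumors were taken under isoflurane from 4 mice per group at 1–48 h. Drug was quantified by validated LC-MS/MS.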

[19] = Drug level in human U87MG cells expressing IDH1 R132H mutation transfected in NCr mouse plasma at 30 mg/kg, po measured after 36 hrs by LC-MS/MS analysis; format: ADME, organism-based, U-87MG ATCC; details: read-out: Drug uptake; outline: as §3
[20] = Drug level in human U87MG cells expressing IDH1 R132H mutation transfected in NCr mouse plasma at 30 mg/kg, po measured after 48 hrs by LC-MS/MS analysis; format: ADME, organism-based, U-87MG ATCC; details: read-out: Drug uptake; outline: as §3

SMILES | IC50 [1] [nM] | IC50 [2] [nM] | t1/2 [3] [min] | Papp [4] [×10⁻⁶ cm/s] | solubility kinetic at 6 h [5] [µg/mL] | Activity [6] [%] | Activity [7] [%] | inhibition [8] [%] | inhibition [9] [%] | other results
CCc1cccc(CC)c1-n1c(C=C(C)C)c(C(=O)N2CCNC(=O)C2)cc(-c2nc(-c3ccc(Cl)cc3)cs2)c1=O | 35 | 39 | 2 | 275 | < 1 | 23 | 13 |  |  | 
CCc1ccc(OC)cc1-n1c(C=C(C)C)c(C(=O)N2CCNCC2)cc(-c2nc(-c3ccc(Cl)cc3)cs2)c1=O | 114 | 75 | > 30 | 549 | < 1 | 40 | 19 |  |  | 
CCc1cccc(CC)c1-n1c(C=C(C)C)c(C(=O)N2CCNC(C(=O)O)C2)cc(-c2nc(-c3ccc(Cl)cc3)cs2)c1=O (stereo unspecified) | 55 | 64 | 23 | < 1 | 16 (≈ 25.3 µM) | 29 | 10 |  |  | 
CCc1cccc(CC)c1-n1c(C=C(C)C)c(C(=O)N2C[C@H]3CC[C@@H](C2)N3)cc(-c2nc(-c3ccc(Cl)cc3)cs2)c1=O | 94 | 60 | > 30 | 89 | < 1 | 11 | 10 |  |  | 
CCc1cccc(CC)c1-n1c(CC(C)C)c(C(=O)N2CCNCC2)cc(-c2nc(-c3ccc(Cl)cc3)cs2)c1=O | 110 | 120 | 17 | 16 | < 1 | 33 | 12 | 98 | 83 | 
CCc1ccc(Cl)cc1-n1c(C=C(C)C)c(C(=O)N2CCNCC2)cc(-c2nc(-c3ccc(Cl)cc3)cs2)c1=O |  |  | > 30 |  | < 1 | 5.9 | 4.1 |  |  | permeability [4]: 255 10^-6 cm/s and 434 10^-6 cm/s; Tmax [10]: 360 min; Cmax [11]: 595 ng/g; AUClast [12]: 7000 ng·h/g; Ratio AUC [13]: 3.52; Ratio [14]: 3.68; Tmax [15]: 240 min; Cmax [16]: 2010 ng/mL; AUC(0-t) at 24 h [17]: 24400 ng·h/mL; concentration at 24 h [18]: 9.5 µM; concentration at 36 h [19]: 7.2 µM; concentration at 48 h [20]: 6.8 µM
COc1ccc(OC)c(-n2c3c(cc(-c4nc(-c5ccc(Cl)cc5)c[nH]4)c2=O)C(=O)CC(C)(C)C3)c1 | 2200 | 2500 |  |  |  |  |  | 82 | 77 | 
CCCc1c(C(=O)N2CCNCC2)cc(-c2nc(-c3ccc(Cl)cc3)cs2)c(=O)n1-c1c(CC)cccc1CC | 75 | 100 | 27 | 134 | < 1 |  |  | 97 | 82 | 
CCc1cccc(CC)c1-n1c(C=C(C)C)c(C(=O)N2CCNCC2)cc(-c2nc(-c3ccc(Cl)cc3)cs2)c1=O | 44 | 58 | 14 | 225 | < 1 | 13 | 16 | 101 | 97 | 
CCOc1ccc(OCC)c(-n2c3c(cc(-c4nc(-c5ccc(Cl)cc5)cs4)c2=O)C(=O)CC(C)(C)C3)c1 | 160 | 64 |  |  |  |  |  | 85 | 75 | 
CC(C)Oc1ccccc1-n1c2c(cc(-c3nc(-c4ccc(Cl)cc4)cs3)c1=O)C(=O)CC(C)(C)C2 | 1100 | 470 |  |  |  |  |  | 80 | 77 | 
CCc1cccc(CC)c1-n1c(C)c(C(=O)NCC(N)=O)cc(-c2nc(-c3ccc(Cl)cc3)cs2)c1=O | 1600 | 3800 |  |  |  |  |  | 105 | 77 | 
CCc1cccc(CC)c1-n1c(CC2CC2)c(C(=O)N2CCNCC2)cc(-c2nc(-c3ccc(Cl)cc3)cs2)c1=O | 55 | 49 | 17 | 43 | < 1 |  |  | 107 | 96 | 
CCc1cccc(CC)c1-n1c(C=C(C)C)c(C(=O)N2C3CCC2CNC3)cc(-c2nc(-c3ccc(Cl)cc3)cs2)c1=O | 62 | 47 | 9 | 99 | < 1 | 32 | 18 |  |  | 
CCc1cccc(CC)c1-n1c(C)c(C(=O)NCCO)cc(-c2nc(-c3ccc(Cl)cc3)cs2)c1=O | 420 | 2000 |  |  |  |  |  | 104 | 96 | 
CCc1cccc(CC)c1-n1c(CC2CCOCC2)c(C(=O)N2CCNCC2)cc(-c2nc(-c3ccc(Cl)cc3)cs2)c1=O | 1100 | 980 |  |  |  |  |  | 93 | 79 | 
CCc1cccc(CC)c1-n1c(CC2CCNC2)c(C(=O)N2CCNCC2)cc(-c2nc(-c3ccc(Cl)cc3)cs2)c1=O (stereo unspecified) | 10000 |  | 7 | 24 | < 1 |  |  | 81 | 52 | 
CCc1cccc(CC)c1-n1c(C=C(C)C)c(C(=O)N2CCNC3(CC3)C2)cc(-c2nc(-c3ccc(Cl)cc3)cs2)c1=O | 78 | 48 | 12 | 48 | < 1 | 17 | 14 |  |  | 
CCc1cccc(CC)c1-n1c(C=C(C)C)c(C(=O)N2CCNCC2C)cc(-c2nc(-c3ccc(Cl)cc3)cs2)c1=O (stereo unspecified) | 39 | 53 | 17 | 40 | < 1 | 14 | 11 |  |  | 
CCc1cccc(CC)c1-n1c(C=C(C)C)c(C(=O)N2CCNC(C)C2)cc(-c2nc(-c3ccc(Cl)cc3)cs2)c1=O (stereo unspecified) | 44 | 46 |  |  |  | 11 | 8 |  |  | 
